The source made the active and inactive calls. The calls are words filed in the database; no cut-off is given here.

Test [1] relates to Hep 3B2. The test can be described thus: Antiinflammatory activity against human Hep3B cells assessed as reduction in p65 RNA expression level at 50 nM incubated for 24 hrs in presence of SGBS CM by qRT-PCR analysis. It is filed as functional, cell-based. In a few lines: (§1)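 Hep3B treated 24 h with 17-AAG 50 nM, alone, with 30% SGBS conditioned medium, or with resminostat 80 nM. p65 RNA measured by RT-PCR. Nuclear p65 protein measured by transcription-factor ELISA: nuclear extract bound to NFκB consensus-duplex plate for 1 h at room temperature, then anti-p65 and HRP secondary antibodies, then chemiluminescence read. n = 3.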
On the technique in general: In qPCR the cycle at which signal appears reflects the starting amount.

Test [2] concerns Hep 3B2. The test can be described thus: Downregulation of HDAC1 expression in human Hep3B cells at 50 nM incubated for 24 hrs by qRT-PCR analysis. The class given is functional, cell-based.
In test [3] the test system is Hep 3B2. The test can be described thus: Antiinflammatory activity against human Hep3B cells assessed as reduction in nuclear protein expression level of p65 […] at 50 nM incubated for 24 hrs in presence of SGBS CM by […] analysis. It is filed as functional, cell-based. In a few lines: as §1
Test [4] has as its system Hep 3B2. As to the kind of experiment: Downregulation of HDAC2 expression in human Hep3B cells at 50 nM incubated for 24 hrs by qRT-PCR analysis. It is filed as functional, cell-based.
Test [5] has as its system Hep 3B2. As to the kind of experiment: Antiinflammatory activity against human Hep3B cells assessed as reduction in resminostat-induced p65 RNA expression level at 50 nM incubated for 24 hrs by qRT-PCR analysis relative to control. The class given is functional. Also noted: scale not given: the % may be the effect or the level left. The gist of the method:
as §1

The subject of test [6] is Hep 3B2. The test can be described thus: Antiinflammatory activity against human Hep3B cells assessed as reduction in nuclear protein expression level of p65 […] at 50 nM incubated for 24 hrs by […] analysis. It is filed as functional, cell-based. In a few lines: as §1
The subject of test [7] is Hep 3B2. As to the kind of experiment: Anti-proliferative activity against human Hep3B cells assessed as reduction in cell viability at 50 nM measured after 24 hrs by Fluoro Fire-Blue ProViaTox assay. It is filed as functional, cell-based.
In test [8] the test system is Hep 3B2. The test can be described thus: Anti-proliferative activity against human Hep3B cells assessed as reduction in cell viability at7 nM incubated for 24 hrs by Fluoro Fire-Blue ProViaTox assay. As to conditions: dose 7.0 nM. The class given is functional, cell-based.
Test [9] concerns Hep 3B2. As to the kind of experiment: Anti-proliferative activity against human Hep3B cells assessed as reduction in cell viability at 1 uM incubated for 24 hrs by Fluoro Fire-Blue ProViaTox assay. It is filed as functional, cell-based.
Test [10] concerns Hep 3B2. The test can be described thus: Anti-proliferative activity against human Hep3B cells assessed as reduction in cell viability at 20 uM incubated for 24 hrs by Fluoro Fire-Blue ProViaTox assay. It is filed as functional, cell-based.

On to `C=CCNC1=C2C[C@@H](C)C[C@H](OC)[C@H](O)[C@@H](C)/C=C(\C)[C@H](OC(N)=O)[C@@H](OC)/C=C\C=C(/C)C(=O)NC(=CC1=O)C2=O` [TANESPIMYCIN], for which the result with Hep 3B2 [1], in the test on Hep 3B2 [2], with Hep 3B2 [3], with Hep 3B2 [4], in the test on Hep 3B2 [6] and in the test on Hep 3B2 [7] was Active. Further, in the test with Hep 3B2 [5], the Activity was determined as 100%.
In the case of `CCCc1cc(C)[nH]c(=O)c1CNC(=O)c1cc(-c2ccnc(N3CCN(C)CC3)c2)cc2c1cnn2C(C)C`, the outcome with Hep 3B2 [8] was Active.
As for `COc1cccc2c1C(=O)c1c(O)c3c(c(O)c1C2=O)C[C@@](O)(C(=O)CO)C[C@@H]3O[C@H]1C[C@H](N)[C@H](O)[C@H](C)O1`, the result with Hep 3B2 [9] was Active.
As for `Nc1nccc2c1ncn2[C@@H]1C=C(CO)[C@@H](O)[C@H]1O`, the outcome in the test on Hep 3B2 [10] was Active.

The values are drawn from ChEMBL document CHEMBL5674881, “The therapeutic properties of resminostat for hepatocellular carcinoma” (2018).
